# BB579 growth dn: reduces growth of yeast BB579 in restrictive medium. S. cerevisiae BB579 growth, OD615, 48 h. inhibition, % at 10 µM. 140,000 tested, 0.51% active;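 active means inhibition above a set limit, 3 SD over the mean compound inhibition, cut at about 44% in these data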
#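 System: Saccharomyces cerevisiae DeaD strain BB579, replicative lifespan model yeast | Buffer or medium: Restrictive glucose-based CSMM-D medium | Times: 4 h preincubation and 48 h exposure at 30 °C | Detection: OD615 turbidity measurement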
# RAM network inh: yeast RAM network inhibition. S. cerevisiae dse1pr::URA3 reporter, 5-FOA growth OD615, 2 d; analog-sensitive cbk1-as2 kinase mutant strain. inhibition, % at 50 µM. 190,000 tested, 1.8% active. AID 868;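 active means inhibition above a set limit, 3 SD over mean compound inhibition, cut at about 8.4% in these data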;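 further: 0% = DMSO-only wells with no growth and 100% = 10 µM 1-NA-PP1 full growth; inhibition rescues growth on 5-FOA so higher OD means more RAM inhibition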
# Yeast life ext: yeast lifespan extension. S. cerevisiae growth with nicotinamide, OD615; deaD strain in restrictive glucose medium. 130,000 tested, 0.68% active. inhibition of the nicotinamide effect, % at 10 µM;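 active means inhibition above a set limit, placed 3 SD over the median of all compounds, cut at about 26% in these data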;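 further: 0% = nicotinamide-treated wells and 100% = cells grown without nicotinamide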
#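 assay system = DeaD-strain S. cerevisiae | buffer or medium = restrictive glucose medium | reagent = 1.5 mM nicotinamide | compound = 10 µM single point, 0.25% DMSO | incubation = 48 h compound exposure at 30 °C, humidified | signal = OD615 measurement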
# SDO1 yeast rescue: compounds rescuing growth of sdo1-depleted yeast, bone marrow failure model. S. cerevisiae sdo1-depleted JHY4D growth rescue, OD600 30 h; active compounds read high; pdr5 snq2 efflux-pump mutant strain. z-score at 10 µM. 140,000 tested, 0.21% active. AID 817;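 active means z-score above 3 at both the 24 hr and the 30 hr optical density reads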;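 further: z-score against mean and SD of all compound wells on the same plate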
# * marks the source's active call; other numbers are inactive results; x = no result shown; [ ] = another dose, or the depositor's remark. Shown are actives, neighbours in structure and some others; about 2.7% of the full set was active somewhere.
SMILES,BB579 growth dn,RAM network inh,Yeast life ext,SDO1 yeast rescue
COc1ccc(NC(=O)CSc2nc3ccsc3c(=O)n2CCCCCC(=O)O)cc1,x,11*,x,x
CCOC(=O)Cn1c(=NC(=O)c2nc3ccccc3s2)sc2cc(S(N)(=O)=O)ccc21,-40,10*,6,-0.3
Cc1cc(C(=O)COc2ccccc2C(N)=O)c(C)n1C1CC1,x,2,x,x
COc1ccc(Cl)cc1NC(=O)CCc1nc(-c2ccccc2F)no1,x,1,x,x
COc1cc(CN2CCNC(=O)C2CC(=O)N(C)Cc2ncc[nH]2)cc(OC)c1 (stereo not given),x,0,x,x
CC(OC(=O)c1ccc(S(=O)(=O)N(C)c2ccccc2)cc1)C(=O)NCCC1=CCCCC1 (stereo not given),-15,8.8*,3,-0.24
COc1ccc(CNC(=O)C/C(C)=N/NC(=O)c2cnccn2)cc1,x,0,x,x
CCOC(=O)Cn1nc(C)cc1NC(=O)c1cccnc1,x,0,x,x
O=C(Nc1ccc(Br)cn1)c1cccc(-c2cc3ccccc3oc2=O)c1,-37,0,76*,-0.89
CCCCc1ccc(NC(=S)N2CCCC(C)C2)cc1 (stereo not given),x,1,x,x
COc1ccc(-c2nc(C(N)=O)c3[nH]c(=O)n(-c4cccc(Cl)c4)c3n2)cc1OC,-23,3,-4,-1.6
COCCOC(=O)c1c(NC(=O)CN2CCCc3ccccc32)sc(C(N)=O)c1C,-28,11*,-2,-0.02
O=C(CSc1c(Cl)cccc1Cl)N1CCC(c2nc3ccccc3s2)CC1,-59,9.4*,-2,-1.8
C[C@@H](NC(=O)c1nc[nH]c1C(=O)N[C@@H](Cc1ccccc1)C(=O)OCc1ccccc1)c1ccccc1,x,8,x,x
O=C1N/C(=C/c2ccc(N3CCOCC3)o2)C(=O)N1c1cccc(Cl)c1,x,2,x,x
COC(=O)c1c(C(=O)OC)c(-c2cccc(Cl)c2)n2c1CS(=O)C2 (stereo not given),x,0,x,x
CC(=O)c1ccc(N2CCN(C(=O)C3CCCN(S(=O)(=O)c4c(C)[nH]c(=O)[nH]c4=O)C3)CC2)cc1 (stereo not given),x,3,x,x
CCOC(=O)c1c(NC(=S)Nc2ccc(Cl)cc2)sc2c1CCN(C)C2,98*,2,-14,1.1
Cn1c(N2CCOCC2)c(/C=N/O)c2ccccc21,x,0,x,x
O=c1cc(-c2c(F)c(F)c(F)c(F)c2F)oc2ccccc12,6,2,-14,-0.28
Cc1csc(C(C)N(C)C(=O)CCc2nnc(CCc3ccccc3)o2)n1 (stereo not given),x,-1,x,x
CCCCC(=O)c1c(O)c2ccccc2oc1=O,40,-1,21,0.76
COc1cc(S(=O)(=O)N(CCc2ccccc2)Cc2cccs2)ccc1-n1cnnn1,-49,9.1*,x,-0.75
CCCn1[nH]cc(SC)c(=O)c1=O,2,-1,42*,0.87
COc1cc(C(C[N+](=O)[O-])c2c(-c3ccccc3)cc3ccccn23)cc(OC)c1OC (stereo not given),-53,3,78*,-0.3
SMILES,BB579 growth dn,RAM network inh,Yeast life ext,SDO1 yeast rescue
CC(C)CC(C)c1cc(N)nc2nc3ccccc3n12 (stereo not given),x,0,x,x
CC1=C(C(=O)OC(C)C)C(c2cncc(-c3ccc(F)cc3)c2)C(C#N)=C(N)O1 (stereo not given),-29,1,-2,0.24
COc1ccc(/C=C(\NC(=O)c2ccccc2Cl)C(=O)NCCCC(=O)O)cc1,x,0,x,x
CCOC(=O)c1c(NC(=O)CSc2nc3ccccc3s2)sc(C)c1C,-45,11*,2,-0.09
CCN1C(=O)/C(=C/N(C(C)=O)c2ccccc2)N(c2ccccc2)C1=S,-17,1,35*,-1.5
CCOC(=O)C(=NCCCN(C)C)NNc1ccc(Br)cc1,92*,-2,-10,-1.7
COc1ccc(-c2nnc3c4ccccc4c(C)nn23)cc1,49*,1,-5,-1.6
O=C(/C=C/c1ccccc1)c1cc(Br)ccc(=O)c1O,88*,0,-17,0.79
Cc1ccc(NC(=O)CCSCCC(=O)Nc2ccc(C)c(C)c2)cc1C,-16,9.8*,-23,-0.62
CCOC(=O)C1=C(O)c2ccccc2C(=O)/C1=C\c1ccc(CC)cc1,-18,6,23,-2
COC(=O)c1ccc(NC(=S)Nc2ccccc2)cc1,-19,1,-4,0.59
COc1cc(OC)nc(NC(=O)NS(=O)(=O)c2ccc(F)cc2)n1,x,0,x,x
CC(c1cccs1)N(C)Cc1nc(CCc2ccccc2)no1 (stereo not given),x,0,x,x
C=C(C)COc1ccc(-c2[nH]ncc2-c2ccc(Br)cc2)c(O)c1,69*,7,-7,-2.4
O=C(/C=C/c1ccc(N2CCCCC2)c([N+](=O)[O-])c1)c1ccc(O)cc1,x,8.6*,x,x
COc1cc(OC)nc(-n2ncc(Br)c(Br)c2=O)n1,-25,2,38*,-0.72
COC(=O)C1C(c2ccccc2)C(C(=O)OCc2ccco2)C1c1ccccc1 (stereo not given),-47,8.5*,x,-1.8
CC(C)(C)NS(=O)(=O)c1ccc(CCC(=O)Nc2cc(Cl)ccc2Oc2ccccc2)cc1,-8,2,-13,-0.15
Cc1ccccc1OCCN(C#N)c1nc(N(C)C)nc(N(C)C)n1,x,4,x,x
CCOc1ccc(NS(=O)(=O)c2ccc3[nH]cc(C(=O)NCC4CCCO4)c(=O)c3c2)cc1 (stereo not given),-38,9.3*,-15,0.73[8.1 µM]
CCOC(=O)c1sc(/N=C/c2c(O)ccc3ccccc23)cc1C,-30,9.0*,12,-0.26
NC(=O)NC(=O)COC(=O)c1ccc(Cl)c(S(=O)(=O)N(Cc2ccccc2)c2ccc(Cl)cc2)c1,-44,10*,-1,-1.2
Cc1nc(NC(=O)CSc2nnc(N)s2)c(Cl)cc1Cl,x,0,x,x
CCCC(C(=O)O)N1C(=O)/C(=C/c2cccn2C)SC1=S (stereo not given),-26,3,27*,0.48
CCCSC1=N/C(=C\c2ccc3c(c2)OCO3)C(=O)S1,-62,10*,-18,0.88
SMILES,BB579 growth dn,RAM network inh,Yeast life ext,SDO1 yeast rescue
Nc1ccc(C(=O)OCC(=O)Nc2ccc3c(c2)OCO3)cc1[N+](=O)[O-],98*,5,-1,0.03
CCCCCc1nnc(NC(=O)C(=O)OCC)s1,-47,0,39*,1.6
CCCNC(=O)Cn1c(=O)/c(=C\c2ccc(-c3ccc([N+](=O)[O-])cc3)o2)s/c1=C\C(=O)C(C)(C)C,-29,9.7*,1,0.54
CCOC(=O)c1c(NC(=O)c2c(Br)cnn2CC)sc(C)c1C,1,9.1*,x,0.23
Cc1cc(Nc2nn(C)c(N)c2C#N)ccc1F,x,2,x,x
CCOC(=O)Cn1c(=NC(=O)CN2C(=O)CCC2=O)sc2cc(S(N)(=O)=O)ccc21,-36,1,4,1.2

# Screening data from PubChem BioAssay.
